Results as given in ChEMBL document CHEMBL4765399, “Design, synthesis, and biological evaluation of 5-((8-methoxy-2-methylquinolin-4-yl)amino)-1H-indole-2-carbohydrazide derivatives as novel Nur77 modulators” (Eur J Med Chem, 2020).
Activity calls are given as the source filed them. The calls are words filed in the database; no cut-off is given here.

How the values were obtained:
QGY-7703 [1] = assay: Induction of apoptosis in human QGY-7703 cells assessed as increase in cleaved PARP level at 0.5 to 2 uM incubated for 12 hrs by Western blot analysis; format: functional, cell-based; conditions: dose 0.5-2 µM
Method in brief: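 QGY-7703 (RPMI 1640, 10% FBS) and SMMC-7721 (DMEM) cells at 37 °C, 5% CO2, treated with graded concentrations for 12 h. RIPA lysates (40-80 µg protein) run on SDS-PAGE, transferred to nitrocellulose, immunoblotted for cleaved PARP; chemiluminescence read-out.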

HepG2 [2] = assay: Upregulation of Nur77 expression in human HepG2 cells pretreated with nuclear export inhibitor, LMB followed by incubation with compound for 12 hrs by western blot analysis; format: functional, cell-based
HepG2 [3] = assay: Induction of endoplasmic reticulum stress in human HepG2 cells assessed as increase in CHOP protein expression incubated for 12 hrs by Western blot analysis; format: functional, cell-based; conditions: dose 0.5-2 µM
Method in brief: (§1)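 HepG2, QGY-7703 and SMMC-7721 treated with graded concentrations for 12 h. Lysed in RIPA with inhibitors; 40-80 µg protein separated by SDS-PAGE, blotted to nitrocellulose, blocked 1 h in 5% milk, primary antibodies overnight (LC3, Beclin1, Bip, CHOP, TRB3), HRP secondaries, chemiluminescence.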

HepG2 [4] = assay: Disruption of mitochondrial membrane potential in human HepG2 cells assessed as red fluorescence intensity at 2 uM incubated for 12 hrs by JC-1 staining based flow cytometry (reference value: 23598 units); format: functional
HepG2 [5] = assay: Induction of autophagy in Nur77 knockout human HepG2 cells assessed as increase in LC3-II expression at 2 uM measured after 6 to 12 hrs by Western blot analysis; format: functional, cell-based; conditions: time 6-12 hrs
Method in brief: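 Scrambled-control and shNur77 HepG2 given DMSO or 2.0 µM for 6 or 12 h; immunoblotting of RIPA lysates for LC3, Beclin1 and Nur77 after SDS-PAGE and nitrocellulose transfer, chemiluminescent detection.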

HepG2 [6] = assay: Induction of apoptosis in human HepG2 cells assessed as increase in PARP cleavage at 2 uM measured after 12 hrs by Western blot analysis
[7] = biological target: T1, Nuclear receptor subfamily 4immunitygroup A member 1 (Homo sapiens, UniProt P22736); assay: Binding affinity to Nur77 ligand binding domain (unknown origin) assessed as fast association/dissociation kinetics by surface plasmon resonance analysis; conditions: filed as modulator
Method in brief: (§2)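 SPR with Nur77-LBD, analyte injected at a series of concentrations; KD (equilibrium dissociation constant) and association/dissociation kinetics derived from the sensorgrams.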

HepG2 [8] = assay: Induction of apoptosis in human HepG2 cells transfected with shNur77 assessed as increase in cleaved PARP level at 2 uM incubated for 12 hrs by Western blot analysis; format: functional, cell-based
Method in brief: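 HepG2 carrying scrambled or Nur77 shRNA exposed to 2.0 µM for 12 h. RIPA lysates with protease/phosphatase inhibitors, 40-80 µg protein by BCA resolved on SDS-PAGE, moved to nitrocellulose, milk-blocked, probed overnight for PARP cleavage and Nur77 with HRP secondaries, chemiluminescent detection.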

[9] = biological target: T1, Nuclear receptor subfamily 4immunitygroup A member 1; assay: Binding affinity to Nur77 ligand binding domain (unknown origin) assessed as dissociation constant by surface plasmon resonance analysis; method in brief: as §2
HepG2 [10] = assay: Induction of apoptosis in human HepG2 cells assessed as cleaved caspase-3 expression at 2 uM pretreated with ER stress inhibitor, 4-PBA for 2 hrs followed by incubation with compound for 12 hrs by Western blot analysis; format: functional, cell-based
Method in brief: (§3)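 HepG2 cells grown to confluence were pretreated 2 h with 2 mM 3-MA (autophagy inhibitor) or 2 mM 4-PBA (ER stress inhibitor), then exposed to compound for 12 h. Proteins (40–80 µg, RIPA lysate) were resolved by SDS-PAGE and blotted for PARP, cleaved caspase-3/-9, Bcl-2 and Bax, with chemiluminescent detection.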

HepG2 [11] = assay: Induction of apoptosis in human HepG2 cells assessed as cleaved caspase-9 expression at 2 uM pretreated with autophagy inhibitor, 3-methyladenine for 2 hrs followed by incubation with compound for 12 hrs by Western blot analysis; format: functional, cell-based; method in brief: as §3
SMMC-7721 = assay: Antiproliferative activity against human SMMC-7721 cells assessed as reduction in cell viability at 2 uM by MTT assay; format: functional, cell-based; conditions: time 12-48 hrs, TDE = time-dependent effect
Method in brief: (§4)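 Cells treated with 2.0 µM over a time course; viability read by MTT. HepG2, SMMC-7721 kept in DMEM, QGY-7703 in RPMI 1640, with 10% FBS at 37 °C and 5% CO2.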

HepG2 [12] = assay: Induction of endoplasmic reticulum stress in human HepG2 cells assessed as increase in bip protein expression incubated for 12 hrs by Western blot analysis; format: functional, cell-based; conditions: dose 0.5-2 µM; method in brief: as §1
HepG2 [13] = assay: Induction of endoplasmic reticulum stress in Nur77 […] human HepG2 cells assessed as CHOP protein expression at 2 uM incubated for 6 to 12 hrs by Western blot analysis; format: functional, cell-based; conditions: time 6-12 hrs
Method in brief: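 HepG2 and shNur77 HepG2 exposed to DMSO or 2.0 µM for 6 and 12 h; lysates immunoblotted for TRB3, Bip, CHOP and Nur77 (SDS-PAGE, nitrocellulose, overnight primary antibodies, HRP secondary, chemiluminescence).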

QGY-7703 [14] = assay: Induction of endoplasmic reticulum stress in human QGY-7703 cells assessed as increase in bip protein expression incubated for 12 hrs by Western blot analysis; format: functional, cell-based; conditions: dose 0.5-2 µM; method in brief: as §1
QGY-7703 [15] = assay: Induction of endoplasmic reticulum stress in human QGY-7703 cells assessed as increase in TRB3 protein expression incubated for 12 hrs by Western blot analysis; format: functional, cell-based; conditions: dose 0.5-2 µM; method in brief: as §1
HepG2 [16] = assay: Induction of apoptosis in human HepG2 cells assessed as cleaved PARP expression at 2 uM pretreated with ER stress inhibitor, 4-PBA for 2 hrs followed by incubation with compound for 12 hrs by Western blot analysis; format: functional, cell-based; method in brief: as §3
HepG2 [17] = assay: Induction of apoptosis in human HepG2 cells assessed as late apoptotic cells at 1 uM incubated for 12 hrs by Annexin V-FITC/PI staining based flow cytometry (reference value: 1.1%); format: functional
HepG2 [18] = assay: Antitumor activity against human HepG2 cells xenografted in BALB/c mouse assessed as induction of ER stress by measuring increase in bip level in tumor tissue at 10 to 20 mg/kg/day, ip administered for 15 days by western blot analysis; format: functional, organism-based; conditions: dose 10-20 mg/kg/day, time 15.0 day
Method in brief: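 HepG2 cells (5×10^6) injected subcutaneously into flanks of 4-week-old male Balb/c nude mice. At about 100 mm³, 15 mice were randomized to vehicle, 10 or 20 mg/kg i.p. once daily for 15 days. Tumors were then excised for immunostaining of paraffin sections (5 μm) or for western blot.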

QGY-7703 [19] = assay: Antiproliferative activity against human QGY-7703 cells assessed as reduction in cell viability at 2 uM by MTT assay; format: functional, cell-based; conditions: time 12-48 hrs, TDE = time-dependent effect; method in brief: as §4
HepG2 [20] = assay: Induction of morphological changes in human HepG2 cells assessed as cell shrinkage at 1 to 2 uM incubated for 6 to 12 hrs by phase contrast microscopic analysis; format: functional, cell-based; conditions: dose 1-2 µM, time 6-12 hrs
Method in brief: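 HepG2 cells given graded concentrations; morphology monitored at set time points by phase-contrast optical microscopy.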

T1 sequence (P22736 whole entry, the tested form may be a part): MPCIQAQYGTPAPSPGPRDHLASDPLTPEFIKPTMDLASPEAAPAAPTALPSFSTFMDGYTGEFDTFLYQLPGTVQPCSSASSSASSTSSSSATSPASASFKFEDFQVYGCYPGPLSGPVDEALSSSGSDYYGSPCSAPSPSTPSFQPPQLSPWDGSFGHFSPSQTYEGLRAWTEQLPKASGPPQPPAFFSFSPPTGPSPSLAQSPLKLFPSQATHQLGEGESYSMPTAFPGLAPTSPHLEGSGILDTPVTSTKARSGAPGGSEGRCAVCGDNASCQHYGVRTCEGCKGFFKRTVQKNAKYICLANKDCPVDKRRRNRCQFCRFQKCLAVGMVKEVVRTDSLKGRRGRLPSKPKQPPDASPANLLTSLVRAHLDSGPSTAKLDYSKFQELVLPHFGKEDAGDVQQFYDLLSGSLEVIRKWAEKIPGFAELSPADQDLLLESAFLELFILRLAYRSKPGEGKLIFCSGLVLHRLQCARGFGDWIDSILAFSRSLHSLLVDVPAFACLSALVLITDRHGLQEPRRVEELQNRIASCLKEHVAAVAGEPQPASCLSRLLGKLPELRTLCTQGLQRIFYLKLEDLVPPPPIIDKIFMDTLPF

For `COc1cccc2c(Nc3ccc4[nH]c(C(=O)N/N=C/c5ccc(SC)cc5)cc4c3)cc(C)nc12`, the Activity (QGY-7703 [1]) was “Dose-dependent effect”, the Activity (HepG2 [2]) was “Active” and the Activity (HepG2 [3]) was “Dose-dependent effect”. The Activity (HepG2 [4]) was 10298 U, the Activity (HepG2 [5]) was “inactive” and the Activity (HepG2 [6]) was “Active”. The Activity [7] was “Active”, the Activity (HepG2 [8]) was “inactive” and the Kd [9] was 3.58 µM. For the same compound, the Activity ([9]; filed as modulator) was “Dose-dependent effect”, the Activity (HepG2 [10]) was “inactive” and the Activity (HepG2 [11]) was “inactive”. For the same compound, the Activity (SMMC-7721) was “Tde”, the Activity (HepG2 [12]) was “Dose-dependent effect” and the Activity (HepG2 [13]) was “inactive”. The Activity (QGY-7703 [14]) was “Dose-dependent effect”, the Activity (QGY-7703 [15]) was “Dose-dependent effect” and the Activity (HepG2 [16]) was “inactive”. For the same compound, the Activity (HepG2 [17]) was 16.1%, the Activity (HepG2 [18]) was “Active” and the Activity (QGY-7703 [19]) was “Tde”. The Activity (HepG2 [20]) was “Active”.
